According to ChEMBL document CHEMBL1149628, “Synthesis of novel lactam derivatives and their evaluation as ligands for the dopamine receptors, leading to a D(4)-selective ligand” (Bioorg Med Chem, 2007):
Calls of active or inactive are those of the source. No cut-off for these calls is given here.

Experiments:
[1] = target: T1, D(1B) dopamine receptor (Homo sapiens, UniProt P21918); assay: Displacement of [3H]SCH 23390 from human Dopamine D5 receptor expressed in HEK293
In short: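 Whole HEK293 cell suspension in 5 mM MgCl2/50 mM Tris-HCl pH 7.4, incubated with [3H]SCH 23390 for 1.5 h at 27 °C. Fluphenazine 100 µM defined non-specific binding. Separation by filtration over polyethyleneimine-treated filters, then scintillation counting. At least two independent experiments, each in triplicate; Ki from IC50 by Cheng-Prusoff.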

[2] = target: T2, D(2) dopamine receptor (Homo sapiens, UniProt P14416); assay: Antagonist activity at human Dopamine receptor D2 isoform long expressed in HEK293 cells assessed as change in quinpirole-induced intracellular calcium response; format: functional, cell-based
T2 sequence (P14416 whole entry, canonical isoform): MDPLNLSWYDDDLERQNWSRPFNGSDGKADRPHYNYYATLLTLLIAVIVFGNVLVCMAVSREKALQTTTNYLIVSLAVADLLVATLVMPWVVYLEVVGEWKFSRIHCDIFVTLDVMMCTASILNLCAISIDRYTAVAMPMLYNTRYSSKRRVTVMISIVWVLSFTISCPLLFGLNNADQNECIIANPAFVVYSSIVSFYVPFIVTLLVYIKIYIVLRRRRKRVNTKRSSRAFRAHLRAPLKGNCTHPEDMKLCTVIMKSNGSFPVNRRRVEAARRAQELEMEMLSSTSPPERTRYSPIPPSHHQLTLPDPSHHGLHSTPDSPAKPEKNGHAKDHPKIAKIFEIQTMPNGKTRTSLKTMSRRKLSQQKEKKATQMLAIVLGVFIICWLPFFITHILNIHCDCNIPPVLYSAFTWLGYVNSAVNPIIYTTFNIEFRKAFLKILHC
In short: (§1)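 Intact HEK293 cells stably expressing the receptor, loaded with Oregon Green 488 BAPTA-1/AM plus Pluronic F-127 for 45 min at 37 °C, then suspended in Krebs-Hepes buffer pH 7.4. Fluorescence ex 485/em 520 nm read over 30 s. IC50 by four-parameter fit; Ki via modified Cheng-Prusoff.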

[3] = target: T2, D(2) dopamine receptor; assay: Displacement of [3H]Spiperone from human Dopamine receptor D2 isoform long expressed in HEK293 cells; format: cell-based
In short: (§2)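 [3H]Spiperone competition on whole-cell suspensions (D2L in HEK293, D4.4 in CHO) in Tris-HCl 50 mM/MgCl2 5 mM pH 7.4, 1.5 h at 27 °C. Non-specific binding defined with 10 µM haloperidol. Filtration over PEI-treated filtermat, scintillation counting. At least two independent triplicate experiments; nonlinear fit IC50 converted to Ki by Cheng-Prusoff.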

[4] = target: T1, D(1B) dopamine receptor; assay: Displacement of [3H]SCH 23390 from human Dopamine D5 receptor expressed in HEK293 cells at 10 uM; format: cell-based
In short: (§3)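 Whole HEK293 cells expressing hD5 or hD2L were suspended in 50 mM Tris-HCl, 5 mM MgCl2, pH 7.4, with [3H]SCH 23390 (D5) or [3H]spiperone (D2) and run in triplicate for 1.5 h at 27 °C. Samples were filtered on PEI-treated filtermats and counted by scintillation. Non-specific binding was set with fluphenazine 100 µM (D5) or haloperidol 10 µM (D2). The value is % change in bound radioactivity.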

[5] = Displacement of [3H]spiperone from human Dopamine D4.4 receptor expressed in CHO cells at 10 uM; format: cell-based
[6] = target: T1, D(1B) dopamine receptor; assay: Antagonist activity at human Dopamine D5 receptor in HEK293 cells assessed as change in SKF 38393-induced intracellular calcium response; format: functional, cell-based; in short: as §1
[7] = target: T2, D(2) dopamine receptor; assay: Displacement of [3H]spiperone from human Dopamine receptor D2 isoform long expressed in HEK293 cells at 10 uM; format: cell-based; in short: as §3
[8] = target: T1, D(1B) dopamine receptor; assay: Antagonist activity at human Dopamine D5 receptor in HEK293 cells assessed as change in SKF 38393-induced intracellular calcium response at 10 uM; format: functional, cell-based; parameters: scale not given: the % may be the effect or the level left
In short: (§4)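 HEK293 cells stably expressing hD2L or hD5 were loaded with Oregon Green 488 BAPTA-1/AM for 45 min at 37 °C and resuspended in Krebs-Hepes buffer at pH 7.4. Cells were preincubated with compound for 30 min at 37 °C, then given standard agonist at 1 µM final (quinpirole for D2, SKF 38393 for D5). Fluorescence (ex 485, em 520 nm) was read for 30 s; the value is % change of the agonist-induced signal.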

[9] = target: T2, D(2) dopamine receptor; assay: Antagonist activity at human Dopamine receptor D2 isoform long expressed in HEK293 cells assessed as change in quinpirole-induced intracellular calcium response at 10 uM; format: functional, cell-based; parameters: scale not given: the % may be the effect or the level left; in short: as §4
[10] = Displacement of [3H]spiperone from human Dopamine D4.4 receptor expressed in CHO cells; format: cell-based; in short: as §2
[11] = target: D(3) dopamine receptor (Homo sapiens, UniProt P35462); assay: Displacement of [3H]spiperone from human Dopamine D3 receptor expressed in CHO cells; format: cell-based
Chain of D(3) dopamine receptor (P35462 whole entry): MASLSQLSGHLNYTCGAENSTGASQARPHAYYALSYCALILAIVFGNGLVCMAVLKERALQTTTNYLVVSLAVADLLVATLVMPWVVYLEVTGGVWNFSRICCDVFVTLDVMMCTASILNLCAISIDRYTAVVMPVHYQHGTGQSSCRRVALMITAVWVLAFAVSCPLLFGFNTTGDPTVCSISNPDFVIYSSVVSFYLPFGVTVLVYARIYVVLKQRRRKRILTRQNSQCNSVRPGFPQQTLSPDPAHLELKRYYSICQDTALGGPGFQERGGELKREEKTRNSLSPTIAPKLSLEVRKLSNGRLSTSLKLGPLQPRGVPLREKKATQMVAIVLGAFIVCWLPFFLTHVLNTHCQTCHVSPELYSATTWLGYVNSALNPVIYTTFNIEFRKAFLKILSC

[12] = species on record: Homo sapiens; assay: Selectivity for human dopamine D4.4 receptor over human dopamine D5 receptor
[13] = species on record: Homo sapiens; assay: Selectivity for human dopamine D4.4 receptor over human dopamine receptor D2 isoform long
[14] = species on record: Homo sapiens; assay: Selectivity for human dopamine D4.4 receptor over human dopamine D3 receptor

T1 sequence (P21918 whole entry): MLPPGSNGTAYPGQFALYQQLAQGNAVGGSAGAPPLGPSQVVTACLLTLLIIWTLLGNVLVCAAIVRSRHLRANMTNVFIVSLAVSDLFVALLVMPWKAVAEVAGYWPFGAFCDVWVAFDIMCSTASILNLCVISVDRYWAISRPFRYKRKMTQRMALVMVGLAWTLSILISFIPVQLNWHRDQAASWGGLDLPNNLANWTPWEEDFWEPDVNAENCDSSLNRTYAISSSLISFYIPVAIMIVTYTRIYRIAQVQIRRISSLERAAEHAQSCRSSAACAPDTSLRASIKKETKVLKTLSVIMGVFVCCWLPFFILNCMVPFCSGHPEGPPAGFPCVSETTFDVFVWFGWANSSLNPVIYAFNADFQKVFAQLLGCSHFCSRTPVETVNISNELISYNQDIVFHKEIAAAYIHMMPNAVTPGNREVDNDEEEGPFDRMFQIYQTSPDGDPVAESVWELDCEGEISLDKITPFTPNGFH

Row | SMILES | Ki [1] | Ki [2] | Ki [3] | Activity [4] | Activity [6] | Activity [7] | Activity [8] | Activity [9] | Ki [11] | Ki [6] | Selectivity ratio [12] | Selectivity ratio [13] | Selectivity ratio [14] | Activity [5] | Ki [10]
1 | O=C1c2ccccc2S(=O)(=O)N1CCCCN1CCN(c2ccc(Cl)cc2)CC1 | 230 nM | > 10000 nM | 177 nM | 87% | inactive | 99% | 4% | -24% | 287 nM | – | – | – | – | 101% | 36 nM
2 | O=C1c2ccccc2CN1CCCCN1CCN(c2ccc(Cl)cc2)CC1 | 33.6 nM | > 10000 nM | 760 nM | 100% | inactive | 105% | 21% | -7% | 660 nM | – | – | – | – | 91% | 142 nM
3 | O=C1c2ccccc2CN1CCCCN1CCN(c2cccc(C(F)(F)F)c2)CC1 | 80.8 nM | 26 nM | 387 nM | 99% | inactive | 106% | 41% | -53% | 14 nM | – | – | – | – | 95% | 368 nM
4 | O=C1Cc2ccccc2N1CCCCN1CCN(c2ccc(Cl)cc2)CC1 | 202 nM | 375 nM | 1750 nM | 93% | inactive | 106% | 8% | -28% | 1200 nM | – | > 5000 | > 43000 | > 30000 | 101% | 0.04 nM

Now from value to compound, other results behind:

Row | Ki [1] | Ki [2] | Ki [3] | Activity [4] | Activity [6] | Activity [7] | Activity [8] | Activity [9] | Ki [11] | Ki [6] | Selectivity ratio [12] | Selectivity ratio [13] | Selectivity ratio [14] | SMILES | Activity [5] | Ki [10]
5 | 1700 nM | > 10000 nM | 73 nM | 76% | inactive | 107% | 9% | -38% | 102 nM | – | – | – | – | O=c1c2ccccc2ncn1CCCCN1CCN(c2cccc(C(F)(F)F)c2)CC1 | 98% | 185 nM
6 | – | 1.2 nM | 184 nM | – | – | 105% | – | -58% | – | – | – | – | – | COc1ccccc1N1CCN(CCCCn2cnc3ccccc3c2=O)CC1 | – | –
7 | 190 nM | 416 nM | 323 nM | 93% | inactive | 105% | 26% | -55% | 247 nM | – | – | – | – | O=C1Cc2ccccc2N1CCCCN1CCN(c2cccc(C(F)(F)F)c2)CC1 | 96% | 28 nM
8 | 507 nM | > 10000 nM | 140 nM | 76% | – | 100% | 5% | -44% | 1780 nM | Not Active | – | – | – | O=c1c2ccccc2ncn1CCCCN1CCN(c2ccc(Cl)cc2)CC1 | 102% | 158 nM
9 | 1760 nM | > 10000 nM | 113 nM | 89% | inactive | 100% | 8% | -44% | 107 nM | – | – | – | – | O=C1c2ccccc2S(=O)(=O)N1CCCCN1CCN(c2cccc(C(F)(F)F)c2)CC1 | 54% | > 10000 nM
